From ChEMBL document CHEMBL1158469 (J Med Chem, 2009)
Calls of active or inactive are those of the source. The rule behind the calls is not given here.

Key:
[1] = target: Bcl-2-like protein 1 (Homo sapiens) (UniProt Q07817); assay: Inhibition of Bcl-xL at 200 uM by 1D 1H NMR binding assay
[2] = Cytotoxicity against human PC3-ML cells assessed as cell viability after 72 hrs by ATP-LITE assay; format: functional, cell-based
In short: (§1)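 ATP-LITE viability readout. Seeded 24 h before dosing (H460, H1299 at 2000 cells/well; PC3 at 3000 cells/well) in 12F2 or RPMI1640 with 5 mM L-glutamine, 5% FBS and pen/strep. Fresh 5% medium added, then compounds in 0.1% DMSO final. Viability read after 72 h treatment and normalized to DMSO-treated cells.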

NCI-H460 = assay: Cytotoxicity against human H460 cells assessed as cell viability after 72 hrs by ATP-LITE assay; format: functional, cell-based; conditions: NCI-H460, 72 h; in short: as §1
Mus musculus [3] = assay: Induction of spleen weight shrinkage in human Bcl2 expressing B6 transgenic mouse at 72 umol/kg, ip administered as single dose after 24 hrs; format: functional
In short: (§2)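 Age- and sex-matched B6Bcl2 transgenic mice (human BCL-2/IgH minigene, B cells accumulating in spleen), free of aggressive lymphoma. Single ip injection at 72 μmol/kg in 500 μL ethanol:Cremophor EL:saline 10:10:80; controls got vehicle alone. Killed with Avertin after 24 h and spleen weighed. Shrinkage expressed as percentage of maximum spleen-weight reduction.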

[4] = Cytotoxicity against wild type mouse fibroblast assessed as induction of cell death at 10 uM by FITC-annexin V and propidium iodide assay; format: cell-based
In short: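 Wild-type MEFs seeded at half a million per well in DMEM with 10% FCS. Next day compound added at 0, 2.5, 5.0, 7.5 or 10 μM. On the following day, floating and trypsinized adherent cells were pooled and stained with Annexin V-FITC and PI in binding buffer. Analyzed by flow cytometry, with double-negative cells counted as viable.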

[5] = Cytotoxicity against human H1299 cells assessed as cell viability after 72 hrs by ATP-LITE assay; format: functional, cell-based; conditions: NCI-H1299, 72 h; in short: as §1
[6] = Induction of apoptosis in human BP3 cells after 1 to 2 days by FITC-annexin V and propidium iodide assay; format: functional, cell-based
[7] = Induction of apoptosis in human RS11846 cells after 1 to 2 days by FITC-annexin V and propidium iodide assay; format: functional, cell-based
Mus musculus [8] = assay: Reduction of spleen weight in human Bcl2 expressing B6 transgenic mouse at 72 umol/kg, ip administered as single dose after 24 hrs; format: functional; parameters: scale not given: the % may be the effect or the level left; in short: as §2
[9] = Cytotoxicity against Bax/Bak double knockout mouse fibroblast assessed as induction of cell death at 10 uM by FITC-annexin V and propidium iodide assay; format: cell-based
In short: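 MEFs (wild-type and Bax/Bak double knockout) seeded at half a million per well in DMEM with 10% FCS; next day compound added at final 0, 2.5, 5.0, 7.5 and 10 μM. After about one day, floating and trypsinised adherent cells were pooled and stained with Annexin V-FITC and PI. Flow cytometry scored Annexin V-negative/PI-negative cells as viable.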

Mus musculus [10] = assay: Toxicity in BALB/c mouse assessed as weight loss at 50 mg/kg, ip administered as single dose after 14 days; format: organism-based; parameters: dose 50 mg/kg, route intraperitoneal; conditions: in vivo, 336 h
In short: (§3)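 Tolerability study in five mice given a single ip dose of 100, 75, 50 or 25 mg/kg. Animals observed for 14 days, recording body weight loss as morbidity and mortality.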

Mus musculus [11] = assay: Toxicity in BALB/c mouse assessed as mortality at 100 mg/kg, ip administered as single dose after 14 days; format: organism-based; parameters: dose 100 mg/kg, route intraperitoneal; conditions: in vivo, 336 h
Mus musculus [12] = assay: Toxicity in BALB/c mouse assessed as weight loss at 75 mg/kg, ip after 5 days; format: organism-based; parameters: dose 75 mg/kg, route intraperitoneal; conditions: in vivo, 120 h; in short: as §3
[13] = Membrane permeability assessed as drug permeation at 100 uM at pH 7.2 after 8 hrs by PAMPA; format: ADME; conditions: pH 7.2, 8 h
Mus musculus [14] = assay: Toxicity in mouse assessed as reduction of spleen weight at 42 mg/kg, ip; format: organism-based; parameters: dose 42 mg/kg, route intraperitoneal; conditions: in vivo
In short: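 B6Bcl2 transgenic mice, six per group, given a single ip dose of 42 mg/kg (60 μmol/kg) in ethanol:Cremophor EL:saline 10:10:80; six vehicle-injected controls. Spleens weighed 24 h after injection. Data are means ± S.E. (n = 6).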

[15] = Stability in rat plasma after 1 hr at 37.5 degC; format: ADME, cell-free; conditions: read-out: Stability
In short: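 Compound incubated in rat plasma for 1 h; percentage of parent remaining was reported.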

Mus musculus [16] = assay: Toxicity in human Bcl2 expressing B6 transgenic mouse assessed as gastrointestinal toxicity at 42 umol/kg, ip administered as single dose; format: organism-based; conditions: in vivo
[17] = Chemical stability after 60 days at room temperature by HPLC/LC-MS analysis; format: physicochemical; conditions: 1440 h
In short: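 Solid compounds stored in air at room temperature for 60 days. Stability followed by HPLC combined with LC-MS.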

Mus musculus [18] = assay: Toxicity in BALB/c mouse assessed as mortality at 25 mg/kg, ip administered as single dose after 14 days; format: organism-based; parameters: dose 25 mg/kg, route intraperitoneal; conditions: in vivo, 336 h
Mus musculus [19] = assay: Toxicity in BALB/c mouse assessed as recovery of weight loss administered as single ip dose after 14 days; format: organism-based; conditions: in vivo, 336 h; in short: as §3
Mus musculus [20] = assay: Gastrointestinal toxicity in human Bcl2 expressing B6 transgenic mouse at 50 mg/kg, ip administered as single dose after 24 hrs; format: organism-based; parameters: dose 50 mg/kg, route intraperitoneal; conditions: in vivo
Mus musculus [21] = assay: Toxicity in human Bcl2 expressing B6 transgenic mouse administered as single dose at 72 umol/kg, ip after 24 hrs; format: organism-based; conditions: in vivo
Mus musculus [22] = assay: Toxicity in BALB/c mouse assessed as weight loss at 25 mg/kg, ip administered as single dose after 14 days; format: organism-based; parameters: dose 25 mg/kg, route intraperitoneal; conditions: in vivo, 336 h
Mus musculus [23] = assay: Reduction of spleen weight in human Bcl2 expressing B6 transgenic mouse at 42 umol/kg, ip administered as single dose after 24 hrs; format: functional; parameters: scale not given: the % may be the effect or the level left
Mus musculus [24] = assay: Toxicity in human Bcl2 expressing B6 transgenic mouse assessed as weight loss at 42 umol/kg, ip administered as single dose; format: organism-based; conditions: in vivo
[25] = Stability in rat liver microsome at 4 uM after 1 hr; format: ADME; conditions: liver microsomes, read-out: Stability
In short: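 Compound incubated for 1 h in rat microsomal preparations; percentage of parent remaining was reported.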

Mus musculus [26] = assay: Toxicity in BALB/c mouse assessed as mortality at 50 mg/kg, ip administered as single dose after 14 days; format: organism-based; parameters: dose 50 mg/kg, route intraperitoneal; conditions: in vivo, 336 h
Mus musculus [27] = assay: Toxicity in BALB/c mouse assessed as mortality at 75 mg/kg, ip administered as single dose after 14 days; format: organism-based; parameters: dose 75 mg/kg, route intraperitoneal; conditions: in vivo, 336 h
Bcl-2-related protein A1 = target: T1, Bcl-2-related protein A1 (Homo sapiens, UniProt Q16548); assay: Displacement of F-BakBH3 from Bfl-1 by fluorescence polarization assay
T1 sequence (Q16548 whole entry): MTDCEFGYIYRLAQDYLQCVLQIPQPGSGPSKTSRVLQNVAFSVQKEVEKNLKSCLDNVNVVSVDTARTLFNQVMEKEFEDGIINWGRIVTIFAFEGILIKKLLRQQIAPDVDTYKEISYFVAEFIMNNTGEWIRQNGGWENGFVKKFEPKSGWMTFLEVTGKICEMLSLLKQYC

BP3 = assay: Cytotoxicity against human BP3 cells expressing Bfl1/Mcl1 by FITC-annexin V and propidium iodide assay; format: functional, cell-based

Bcl-2-like protein 1 (Homo sapiens), sequence (Q07817 whole entry): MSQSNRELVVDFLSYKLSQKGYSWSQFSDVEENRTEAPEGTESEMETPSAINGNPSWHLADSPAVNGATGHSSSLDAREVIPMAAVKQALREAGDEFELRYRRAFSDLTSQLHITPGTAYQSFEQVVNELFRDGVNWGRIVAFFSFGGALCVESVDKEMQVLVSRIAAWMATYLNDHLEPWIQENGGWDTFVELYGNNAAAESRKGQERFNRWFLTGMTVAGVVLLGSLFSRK

Row | Structure (SMILES) | Activity [1] | EC50 [2] [µM] | EC50 (NCI-H460) [µM] | Activity (Mus musculus [3]) | Activity [4] | EC50 [6] [µM] | EC50 [7] [µM] | Activity (Mus musculus [8]) | logPe [13] [log cm/s] | remaining at 1 h [15] [%] | Stability [17] | Activity (Mus musculus [21]) | remaining at 1 h, 4 µM [25] [%] | further results
1 | Cc1cc2c(C(C)C)c(O)c(O)c(C=O)c2c(O)c1-c1c(C)cc2c(C(C)C)c(O)c(O)c(C=O)c2c1O [GOSSYPOL] | Active | 3.1 | 3 | <=40% | Active | 1.42 | 4.2 | <=20% | – | – | – | – | – | EC50 [5]: 6 µM; Activity [9]: Active
2 | Cc1cc2c(C(=O)NCC(C)c3ccccc3)c(O)c(O)cc2c(O)c1-c1c(C)cc2c(C(=O)NCC(C)c3ccccc3)c(O)c(O)cc2c1O (stereo not given) | Active | – | – | 85% | 80% | – | – | 40% | -7.51 | 96 | Stable | Toxic | 76 | Activity (Mus musculus [10]): <= 15%; Activity (Mus musculus [11]): Non-toxic; Activity (Mus musculus [12]): Non-toxic; Activity (Mus musculus [14]): Non-toxic; Activity (Mus musculus [16]): Non-toxic; Activity (Mus musculus [18]): Non-toxic; Activity (Mus musculus [19]): 80%; Activity (Mus musculus [20]): Toxic; Activity (Mus musculus [22]): Non-toxic; Activity (Mus musculus [23]): 70%; Activity (Mus musculus [24]): 7.8%; Activity (Mus musculus [26]): Non-toxic; Activity (Mus musculus [27]): Non-toxic
3 | Cc1cc2c(C(C)C)c(O)c(O)cc2c(O)c1-c1c(C)cc2c(C(C)C)c(O)c(O)cc2c1O [APOGOSSYPOL] | – | 10.4 | 3.5 | <=40% | – | 4.7 | 5 | <=20% | -7.16 | 53 | Stable | Non-toxic | 64 | IC50 (Bcl-2-related protein A1): > 10 µM
4 | CN(C)CC[C@H](CSc1ccccc1)Nc1ccc(S(=O)(=O)NC(=O)c2ccc(N3CCN(Cc4ccccc4-c4ccc(Cl)cc4)CC3)cc2)cc1[N+](=O)[O-] | – | – | – | – | – | – | – | – | – | – | – | – | – | Activity (BP3): inactive
